Results collected from several papers.
Observed: cell growth or viability

COc1nc(NCc2cn(-c3ccc(NC(=O)c4ccc(Cl)cc4)cc3)nn2)nc(OC)n1  IC50 (Caco-2; MTT; 72 h): 620 nM
COc1cc2c3c(n(CCCNCCO)c(=O)c2cc1OC)-c1nc2c(cc1C3=O)OCO2  IC50 (TC-32; MTS; 72 h): 104 nM
C=C(F)C(=O)N1CCN(c2nc(OC[C@@H]3CCCN3C)nc3c2CCN(c2cccc4cccc(Cl)c24)C3)C[C@@H]1CC#N  IC50 (HCC44; ATP luminescence; 3D culture): 3.82 nM
COc1nc(NCc2cn(-c3ccc(NC(=O)c4ccc([N+](=O)[O-])cc4)cc3)nn2)nc(OC)n1  IC50 (Caco-2; MTT; 72 h): 658 nM
CC(C)c1ccccc1[C@@H]1CCCN1C1CC2(CCN(c3ccc(C(=O)NS(=O)(=O)c4ccc(NC[C@H]5CC[C@](C)(O)CC5)c([N+](=O)[O-])c4)c(Oc4cnc5[nH]ccc5c4)c3)CC2)C1  IC50 (SU-DHL-4; ATP luminescence; 48 h): 2.7 nM
Nc1n[nH]c2nc(-c3cccc(O)c3)cc(-c3cc4cc(Cl)ccc4nc3N3CCOCC3)c12  IC50 (Caco-2; MTT; 72 h): 191 nM
COc1cccc2c1C(=O)c1c(O)c3c(c(O)c1C2=O)C[C@@](O)(C(=O)CO)C[C@@H]3O[C@H]1C[C@H](N)[C@H](O)[C@H](C)O1  IC50 (NCI-H1650; MTT; 72 h): 120 nM
COc1nc(NCc2cn(-c3ccc(C(=O)Nc4ccc(C)cc4)cc3)nn2)nc(OC)n1  IC50 (Caco-2; MTT; 72 h): 514 nM
COc1cc2c3c(n(CCCN4CCOCC4)c(=O)c2cc1OC)-c1nc2c(cc1C3=O)OCO2  IC50 (TC-32; MTS; 72 h): 569 nM
COc1cccc2c1C(=O)c1c(O)c3c(c(O)c1C2=O)C[C@@](O)(C(=O)CO)C[C@@H]3O[C@H]1C[C@H](N)[C@H](O)[C@H](C)O1  IC50 (Caco-2; MTT; 72 h): 1010 nM
CCOc1nc(-c2cccc(O)c2)cc(-c2cc3ccccc3nc2N2CCOCC2)c1C#N  IC50 (Caco-2; MTT; 72 h): 141 nM
C/C(=N\NC(=O)c1cccc(S(=O)(=O)N2CCN(C)CC2)c1)c1cc(Cl)ccc1O  IC50 (TC-32; resazurin): 3300 nM
COc1cc2c3c(n(CCCn4ccnc4)c(=O)c2cc1OC)-c1nc2c(cc1C3=O)OCO2  IC50 (TC-32; MTS; 72 h): 127 nM
C=CC(=O)N1CCN(c2nc(=O)n(-c3c(C)ccnc3C(C)C)c3nc(-c4c(O)cccc4F)c(F)cc23)[C@@H](C)C1  IC50 (HCC44; ATP luminescence): > 10000 nM
CCCOc1nc(-c2cccc(O)c2)cc(-c2cc3cc(OC)ccc3nc2N2CCOCC2)c1C#N  IC50 (Caco-2; MTT; 72 h): 42.2 nM
COc1nc(NCc2cn(-c3ccc(NC(=O)c4ccc(C)cc4)cc3)nn2)nc(OC)n1  IC50 (Caco-2; MTT; 72 h): 751 nM
